From PubChem BioAssay
Only some compounds are listed: those with a hit (about 1.8% of all), similar ones and a draw of the others.
CHRM5 PAM: potentiates acetylcholine response at human M5 receptor; AID 624038; 360,000 tested, 0.3% active; P08912; activation, % at 3 µM; CHO-K1 hM5, Fluo-8 calcium, ACh EC20 PAM; 0% = ACh EC20, 100% = ACh EC100;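 active = activation above the run cutoff, the mean activation of all test compounds plus 3 SD, cut at about 18% in these data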
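Test system: CHO-K1 hM5 cells / Doses: single-point, 3 µM nominal / Times: Post-acetylcholine fluorescence recording 140 s / Technique: Fluo-8 calcium fluorescence / Measure: Max/basal fluorescence ratio as % of EC20–EC100 ACh window / Benchmarks: low control EC20 acetylcholine (0%), high control EC100 acetylcholine (100%) / Replicates: one well per compound, no replicates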
CHRM5 antagonist: CHRM5 antagonism in calcium assay; 360,000 tested, 0.59% active; P08912; CHO-hM5 cells, Fluo-8 calcium fluorescence, ACh EC80; inhibition, % at 3 µM;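 active = inhibition above a per-plate cutoff, the mean of that plate's test compounds plus 3 SD, cut at about 27% in these data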
CHRM4 antagonist: antagonists of human muscarinic M4 receptor (CHRM4). CHO-hM4 cells, ACh EC80, Fluo-8 calcium fluorescence. inhibition, % at 3 µM. 360,000 tested, 0.73% active. AID 624125;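 active = inhibition above its plate's cutoff, the mean inhibition of sample wells plus 3 SD, cut at about 27% in these data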
Target sequence (P08173 whole entry, looked up): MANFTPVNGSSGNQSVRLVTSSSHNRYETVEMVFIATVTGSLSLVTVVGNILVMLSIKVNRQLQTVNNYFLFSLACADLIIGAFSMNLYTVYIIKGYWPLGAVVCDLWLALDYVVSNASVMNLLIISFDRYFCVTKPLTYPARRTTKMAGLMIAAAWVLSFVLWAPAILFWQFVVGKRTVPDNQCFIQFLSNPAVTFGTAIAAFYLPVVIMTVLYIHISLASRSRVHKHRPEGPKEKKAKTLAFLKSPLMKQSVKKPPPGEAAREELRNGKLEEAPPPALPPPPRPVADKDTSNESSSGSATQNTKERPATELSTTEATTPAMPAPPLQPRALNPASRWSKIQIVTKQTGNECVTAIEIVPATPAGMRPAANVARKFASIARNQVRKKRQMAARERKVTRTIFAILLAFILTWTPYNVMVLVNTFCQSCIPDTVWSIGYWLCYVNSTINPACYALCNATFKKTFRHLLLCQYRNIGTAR
M4 PAM: positive allosteric modulators of human muscarinic M4 receptor | P08173 | CHO-K1 hM4/Gqi5, Fluo-8 calcium fluorescence, ACh EC20; 0% = ACh EC20, 100% = maximal ACh | activation, % at 3 µM | 360,000 tested, 0.4% active | AID 624126;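 active = activation above its plate's cutoff, the mean activation of sample wells plus 3 SD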
M5 ag: agonists of human muscarinic M5 receptor (CHRM5); activation, % at 3 µM; 360,000 tested, 0.19% active; AID 624037; CHO-K1 hM5 cells, Fluo-8 calcium fluorescence; 0% DMSO wells, 100% maximal acetylcholine response; P08912;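 active = activation above the run's mean over test compounds plus 3 SD, cut at about 23% in these data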;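 also: signal is peak over basal fluorescence ratio across the kinetic read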
CHRM4 agonist: CHRM4 agonism in calcium assay; P08173; CHO-K1 hM4/Gqi5, Fluo-8 calcium fluorescence; vehicle 0%, full acetylcholine response 100%; activation, % at 3 µM; 360,000 tested, 0.14% active;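 active = activation above the run mean over all test wells plus 3 SD, cut at about 32% in these data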;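 also: peak over basal fluorescence ratio per well then scaled between controls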
A number is an active result; . = inactive.

SMILES	CHRM5 PAM	CHRM5 antagonist	CHRM4 antagonist	M4 PAM	M5 ag	CHRM4 agonist
CCCOc1cc(NCc2ccccc2)c2ncn(C(C)C)c2c1	.	.	.	24	.	.
Cc1ccc(NC(=O)Nc2cccc([N+](=O)[O-])c2)cc1F	.	28	.	.	.	.
CCOC(=O)/C(=C\c1ccccc1)C(=O)c1cc(C(C)=O)c(Nc2ccccc2)s1	.	.	.	.	.	.
CNC(=O)C1CCN(S(=O)(=O)c2c(C)noc2/C=C/c2ccc(OC)cc2)CC1	.	80	.	.	.	.
COC(=O)CCC(NS(=O)(=O)OCC(Cl)(Cl)Cl)c1ccccc1 (stereo not given)	.	.	.	.	.	.
Cc1ccc(-n2nc3ccc(N)cc3n2)cc1C	21	.	.	16	.	.
CCCC(=O)NC(=S)Nc1ccc(S(=O)(=O)Nc2ccc(OCC)cc2)cc1	.	.	.	.	24.6	.
COC(=O)c1c(NC(=S)NC(=O)c2ccco2)sc2c1CCCC2	.	.	.	33	.	.
Cc1ccc(NC(=O)c2cncc(Br)c2)c([N+](=O)[O-])c1	.	.	.	22.5	.	.
COc1ccc(Cl)cc1N(CC(=O)NC(C)(C)C)S(=O)(=O)c1ccc(C)c([N+](=O)[O-])c1	.	.	.	22.2	.	.
Cc1ccc2c(Cl)c(C(=O)NCC(c3ccco3)N3CCCC3)sc2c1 (stereo not given)	.	27	.	.	.	.
COc1ccc(-n2c(-c3ccc(Br)cc3)c[n+]3c2CCc2ccccc2-3)cc1	.	.	.	.	.	.
COc1ccccc1NC(=O)CSc1nnc(-c2ccncc2)o1	22.8	.	.	.	.	.
CC(C#N)(CCc1ccccn1)CCc1ccccn1	.	.	.	.	.	.
C[C@H](NS(=O)(=O)c1ccc2c(c1)OCCCO2)C(=O)N1CCN(c2ccc(F)cc2)CC1	.	.	.	.	.	.
Cc1onc(-c2c(F)cccc2Cl)c1C(=O)NC1CC1	.	.	.	.	.	.
COC(=O)NNC(=O)C12CC3CC(CC(C3)C1)C2	.	.	.	.	.	.
CCOC(=O)c1sc(NC(=O)CN2C(=O)NC3(CCCCCCC3)C2=O)c(C(=O)OCC)c1C	.	.	27	.	.	.
NCCCC(=O)N1c2ccccc2Sc2ccc(Cl)cc21	.	77	64	.	.	.
CC1=NN(c2cccc(C(=O)O)c2)C(=O)/C1=C\C=C/c1ccccc1	.	.	.	24.0	.	.
CC(C)(C)C(=O)NC(=S)NNC(=O)c1ccc(Cl)cc1Cl	.	35.6	44.4	.	97.8	139.4
O=C(c1ccncc1)N(Cc1ccccc1)Cc1nc2ccccc2c(=O)[nH]1	29	.	.	.	.	.
Cc1cc([N+](=O)[O-])nn1CC(=O)N/N=C/c1ccccc1O	.	.	.	.	.	.
Oc1ccc(N=C/C=C/c2cccc(Br)c2)cc1-c1nc2ccccc2s1	.	.	.	32	.	.
O=C(NC(=S)N1CCCC1)c1ccc(Cl)cc1	.	.	.	.	.	.
CN(CC(=O)Nc1cccc(F)c1)C(=O)c1ccc2c(c1)CC(c1ccccc1)OC2=O (stereo not given)	.	.	.	.	.	.
COc1ccc2c(c1)cc1c(=O)n(CC(=O)NC(C)CCc3ccccc3)nc(C)n12 (stereo not given)	.	.	.	15	.	.
COc1ccc(CC(=O)Nc2cccc(S(=O)(=O)N3CCCCCC3)c2)cc1OC	.	32	.	.	.	.
Cc1ccc(C(C)C)cc1OCC(=O)NNC(=O)Nc1ccccc1	.	.	61.0	.	.	.
